In ChEMBL document CHEMBL4130351, “Novel pyrazolopyrimidines: Synthesis, in vitro cytotoxic activity and mechanistic investigation” (Eur J Med Chem, 2017):

Assays:
MCF7 = test: Cytotoxicity against human MCF7 cells assessed as reduction in cell viability after 72 hrs by MTT assay; type: functional, cell-based; settings: MCF7, 72 h
Procedure, shortened: (§1)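 MCF-7 and HepG2 cells in exponential growth were trypsinized and seeded at 1000–2000 cells/well, then incubated 24 h at 37 °C. Compound exposure was 72 h at 0.1, 10, 100 and 1000 μM. Cells took up 5% MTT for 2 h, and formazan was dissolved in acidified isopropanol for 30 min at room temperature. A570 was read, viability expressed as % of control, and IC50 obtained by curve fitting.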

HepG2 [1] = test: Cytotoxicity against human HepG2 cells assessed as reduction in cell viability after 72 hrs by MTT assay; type: functional, cell-based; settings: HepG2, 72 h; procedure, shortened: as §1
HepG2 [2] = test: Cell cycle arrest in human HepG2 cells assessed as accumulation at G2/M phase at 0.4 uM after 24 hrs by propidium iodide staining-based flow cytometry (reference value: 4.36%); type: functional
HepG2 [3] = test: Induction of apoptosis in human HepG2 cells assessed as caspase-3 activation at 0.4 uM after 10 mins by ELISA relative to control; type: functional
Procedure, shortened: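 MCF-7 treated at 1.4 μM or HepG2 at 0.4 μM. Cells were trypsinized, rinsed in PBS, pelleted (105–106 cells) and resuspended in 1 mL PBS. Lysis was by three freeze/thaw cycles, followed by a 1500×g spin for 10 min at 2–8 °C. Active caspase-3 (cleaved at Asp175/Ser176) in the lysate was quantified by sandwich ELISA with an anti-rabbit HRP step, read at 450 nm, in pg/mL against control.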

HepG2 [4] = test: Induction of apoptosis in human HepG2 cells assessed as necrotic cells at 0.4 uM after 24 hrs by Annexin V/propidium iodide double staining-based flow cytometry (reference value: 0.09 %); type: functional
Procedure, shortened: (§2)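 MCF-7 exposed at 1.4 μM or HepG2 at 0.4 μM for 24 or 48 h. Cells were collected in PBS, fixed in ice-cold 70% ethanol, washed, then resuspended in PI staining solution containing 0.1 mg/mL RNase plus PE-Annexin V. Staining was 10 min in the dark at 37 °C, followed by FACSCalibur flow cytometry.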

[5] = target: Cyclin-dependent kinase inhibitor 1B (Homo sapiens) (UniProt P46527); test: Activation of human P27kip1 at 0.40 uM using TMB as substrate by ELISA (reference value: 0%)
Chain of Cyclin-dependent kinase inhibitor 1B (Homo sapiens) (P46527 whole entry): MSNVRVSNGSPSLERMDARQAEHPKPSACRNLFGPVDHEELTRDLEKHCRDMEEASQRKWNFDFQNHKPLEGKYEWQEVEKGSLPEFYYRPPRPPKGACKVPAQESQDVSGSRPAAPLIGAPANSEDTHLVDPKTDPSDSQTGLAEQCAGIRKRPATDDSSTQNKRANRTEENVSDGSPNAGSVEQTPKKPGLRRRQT
Procedure, shortened: (§3)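 Sandwich ELISAs on treated cells for p21Cip1 and p27Kip1: antibody-coated wells, detecting antibody, then HRP conjugate, with incubation and washing between steps. TMB substrate, reaction stopped, absorbance read at 450 nm. Output is residual concentration in pg/mL, expressed as % activation over untreated control.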

HepG2 [6] = test: Induction of apoptosis in human HepG2 cells assessed as viable cells at 0.4 uM after 24 hrs by Annexin V/propidium iodide double staining-based flow cytometry (reference value: 99.16 %); type: functional; settings: HepG2, 24 h, read-out: Activity; procedure, shortened: as §2
[7] = target: Cyclin-dependent kinase 2 (Homo sapiens) (UniProt P24941); test: Inhibition of CDK2 (unknown origin) at 0.4 uM by CDKN2A antibody-based spectrophotometry
[8] = target: Cyclin-dependent kinase 2 (Homo sapiens) (UniProt P24941); test: Inhibition of CDK2 (unknown origin) at 0.02 uM by CDKN2A antibody-based spectrophotometry
[9] = target: Cyclin-dependent kinase 2 (Homo sapiens) (UniProt P24941); test: Inhibition of CDK2 (unknown origin) at 0.1 uM by CDKN2A antibody-based spectrophotometry
Procedure, shortened: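 Sandwich enzyme immunoassay using a plate pre-coated with CDKN2A-specific antibody. Detection used a biotinylated anti-CDKN2A antibody, then avidin-HRP and substrate; the reaction was stopped and read at 450 nm. Compound levels tested were 0.004, 0.02, 0.1, 0.4 and 0.5 ug/mL, reported as % inhibition. IC50 was derived by Boltzmann sigmoidal nonlinear regression.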

HepG2 [10] = test: Induction of apoptosis in human HepG2 cells assessed as early apoptotic cells at 0.4 uM after 24 hrs by Annexin V/propidium iodide double staining-based flow cytometry (reference value: 0.61 %); type: functional; procedure, shortened: as §2
[11] = target: Cyclin-dependent kinase inhibitor 1 (Homo sapiens) (UniProt P38936); test: Activation of human P21cip1 at 0.40 uM using TMB as substrate by ELISA (reference value: 0%); procedure, shortened: as §3
Chain of Cyclin-dependent kinase inhibitor 1 (Homo sapiens) (P38936 whole entry): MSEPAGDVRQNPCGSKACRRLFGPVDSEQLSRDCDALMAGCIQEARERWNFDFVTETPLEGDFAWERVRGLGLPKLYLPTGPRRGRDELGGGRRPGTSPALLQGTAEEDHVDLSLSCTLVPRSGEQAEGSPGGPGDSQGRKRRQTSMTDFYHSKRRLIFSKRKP

[12] = target: Cyclin-dependent kinase 2 (Homo sapiens) (UniProt P24941); test: Inhibition of CDK2 (unknown origin) at 0.5 uM by CDKN2A antibody-based spectrophotometry
HepG2 [13] = test: Cell cycle arrest in human HepG2 cells assessed as accumulation at S phase at 0.4 uM after 48 hrs by propidium iodide staining-based flow cytometry (reference value: 21.69%); type: functional
HepG2 [14] = test: Cell cycle arrest in human HepG2 cells assessed as accumulation at G0/G1 phase at 0.4 uM after 48 hrs by propidium iodide staining-based flow cytometry (reference value: 73.11%); type: functional
HepG2 [15] = test: Induction of apoptosis in human HepG2 cells assessed as late apoptotic cells at 0.4 uM after 48 hrs by Annexin V/propidium iodide double staining-based flow cytometry (reference value: 0.14 %); type: functional; procedure, shortened: as §2
HepG2 [16] = test: Cell cycle arrest in human HepG2 cells assessed as accumulation at G0/G1 phase at 0.4 uM after 24 hrs by propidium iodide staining-based flow cytometry (reference value: 73.11%); type: functional
HepG2 [17] = test: Induction of apoptosis in human HepG2 cells assessed as late apoptotic cells at 0.4 uM after 24 hrs by Annexin V/propidium iodide double staining-based flow cytometry (reference value: 0.14 %); type: functional; procedure, shortened: as §2
HepG2 [18] = test: Cell cycle arrest in human HepG2 cells assessed as accumulation at S phase at 0.4 uM after 24 hrs by propidium iodide staining-based flow cytometry (reference value: 21.69%); type: functional
HepG2 [19] = test: Induction of apoptosis in human HepG2 cells assessed as viable cells at 0.4 uM after 48 hrs by Annexin V/propidium iodide double staining-based flow cytometry (reference value: 99.16 %); type: functional; settings: HepG2, 48 h, read-out: Activity; procedure, shortened: as §2
[20] = target: Cyclin-dependent kinase 2 (Homo sapiens) (UniProt P24941); test: Inhibition of CDK2 (unknown origin) at 0.004 uM by CDKN2A antibody-based spectrophotometry
HepG2 [21] = test: Induction of apoptosis in human HepG2 cells at 0.4 uM after 24 hrs by Annexin V/propidium iodide double staining-based flow cytometry (reference value: 0.84%); type: functional; procedure, shortened: as §2
HepG2 [22] = test: Induction of apoptosis in human HepG2 cells at 0.4 uM after 48 hrs by Annexin V/propidium iodide double staining-based flow cytometry (reference value: 0.84%); type: functional; procedure, shortened: as §2
HepG2 [23] = test: Cell cycle arrest in human HepG2 cells assessed as accumulation at G2/M phase at 0.4 uM after 48 hrs by propidium iodide staining-based flow cytometry (reference value: 4.36%); type: functional
HepG2 [24] = test: Induction of apoptosis in human HepG2 cells assessed as early apoptotic cells at 0.4 uM after 48 hrs by Annexin V/propidium iodide double staining-based flow cytometry (reference value: 0.61 %); type: functional; procedure, shortened: as §2
HepG2 [25] = test: Induction of apoptosis in human HepG2 cells assessed as necrotic cells at 0.4 uM after 48 hrs by Annexin V/propidium iodide double staining-based flow cytometry (reference value: 0.09 %); type: functional; procedure, shortened: as §2

N#Cc1cnn(-c2ccc(S(N)(=O)=O)cc2)c1N
IC50 (MCF7): > 100 µM
IC50 (HepG2 [1]): > 100 µM

NS(=O)(=O)c1ccc(-n2ncc3c(=O)[nH]c(-c4ccccc4)nc32)cc1
IC50 (MCF7): > 100 µM
IC50 (HepG2 [1]): 77.6 µM

NC(=O)c1cnn(-c2ccc(S(N)(=O)=O)cc2)c1N
IC50 (MCF7): > 100 µM
IC50 (HepG2 [1]): > 100 µM

NS(=O)(=O)c1ccc(-n2ncc3c(=O)[nH]c(-c4ccc(F)cc4)nc32)cc1
IC50 (MCF7): 38 µM
IC50 (HepG2 [1]): 2.66 µM

N=c1[nH]c(=O)[nH]c2c1cnn2-c1ccc(S(N)(=O)=O)cc1
Activity (HepG2 [2]): 23.78%
fold change (FC) (HepG2 [3]): 36
Activity (HepG2 [4]): 1.29%
Activity [5]: 8.5%
viability at 0.4 µM (HepG2 [6]): 86.3%
IC50 (MCF7): > 100 µM
inhibition [7]: 68.8%
inhibition [8]: 39%
inhibition [9]: 53.1%
Activity (HepG2 [10]): 7.64%
Activity [11]: 10.1%
inhibition [12]: 81.8%
Activity (HepG2 [13]): 24.67%
IC50 (HepG2 [1]): 0.4 µM
Activity (HepG2 [14]): 9.62%
Activity (HepG2 [15]): 5.92%
Activity (HepG2 [16]): 36.55%
Activity (HepG2 [17]): 4.79%
Activity (HepG2 [18]): 25.66%
viability at 0.4 µM (HepG2 [19]): 83.3%
inhibition [20]: 12.6%
Activity (HepG2 [21]): 13.92%
Activity (HepG2 [22]): 16.71%
Activity (HepG2 [23]): 48.91%
Activity (HepG2 [24]): 9.76%
Activity (HepG2 [25]): 1.03%
